Results taken from publication PMC8269116 (Journal of psychopharmacology (Oxford, England), 2019).
Values joined by “and” are separate entries in the source; they are usually repeats but may differ in a detail not shown here. Equal entries are not always repeated. Where two headings read alike, the source gives them in different places.

Experiments:
SERT = SERT (Homo sapiens, UniProt P31645); test: Radioligand binding, [3H]citalopram displacement
mouse TAAR1 = mouse TAAR1 (Mus musculus, UniProt Q923Y8); test: Radioligand binding, [3H]RO5166017 displacement
rat TAAR1 = rat TAAR1 (Rattus norvegicus, UniProt Q923Y9); test: Radioligand binding, [3H]RO5166017 displacement
NET [1] = biological target: T1, NET (Homo sapiens, UniProt P23975); test: Radioligand binding, N-methyl-[3H]nisoxetine displacement
5-HT2A receptor = 5-HT2A receptor (Homo sapiens, UniProt P28223); test: Radioligand binding, [3H]ketanserin displacement
DAT [2] = biological target: T2, DAT (Homo sapiens, UniProt Q01959); test: [3H]dopamine uptake inhibition in HEK 293 cells overexpressing human DAT; type: cell-based; conditions: for DAT/SERT ratio: 1/DAT IC50 : 1/SERT IC50, mean and 95% confidence interval
[3] = biological target: T3, α2 adrenergic receptor (α2A) (Homo sapiens, UniProt P08913); test: Radioligand binding, [3H]rauwolscine displacement
T3 sequence (P08913 1-465): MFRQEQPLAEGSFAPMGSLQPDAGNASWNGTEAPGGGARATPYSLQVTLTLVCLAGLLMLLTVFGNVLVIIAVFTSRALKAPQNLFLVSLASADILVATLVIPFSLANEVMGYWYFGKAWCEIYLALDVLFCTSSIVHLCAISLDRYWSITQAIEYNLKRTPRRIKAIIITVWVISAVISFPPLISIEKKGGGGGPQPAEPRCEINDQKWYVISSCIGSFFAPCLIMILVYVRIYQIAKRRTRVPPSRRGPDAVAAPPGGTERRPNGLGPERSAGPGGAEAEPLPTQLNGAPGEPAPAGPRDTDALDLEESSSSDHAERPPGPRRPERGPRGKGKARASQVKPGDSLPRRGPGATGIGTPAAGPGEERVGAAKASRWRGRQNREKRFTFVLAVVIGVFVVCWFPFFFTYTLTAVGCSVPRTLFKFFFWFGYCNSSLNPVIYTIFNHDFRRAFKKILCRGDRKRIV

5-HT1A receptor = biological target: T4, 5-HT1A receptor (Homo sapiens, UniProt P08908); test: Radioligand binding, [3H]8-hydroxy-2-
T4 sequence (P08908 1-422): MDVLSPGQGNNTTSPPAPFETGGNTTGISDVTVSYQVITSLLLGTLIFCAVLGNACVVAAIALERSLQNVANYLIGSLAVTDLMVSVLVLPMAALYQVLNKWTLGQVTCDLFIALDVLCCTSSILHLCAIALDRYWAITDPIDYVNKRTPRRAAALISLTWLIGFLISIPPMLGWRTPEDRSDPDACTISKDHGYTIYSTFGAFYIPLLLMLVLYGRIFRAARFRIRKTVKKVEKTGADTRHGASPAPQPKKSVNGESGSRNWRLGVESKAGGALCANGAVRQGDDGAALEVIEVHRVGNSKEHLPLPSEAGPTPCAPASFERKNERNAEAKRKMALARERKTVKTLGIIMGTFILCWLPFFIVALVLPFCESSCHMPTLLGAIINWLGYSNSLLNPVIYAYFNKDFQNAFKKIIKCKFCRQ

human TAAR1 = biological target: T5, human TAAR1 (Homo sapiens, UniProt Q96RJ0); test: Human TAAR1 activation, cAMP assay in HEK 293 cells; type: cell-based
T5 sequence (Q96RJ0 1-339): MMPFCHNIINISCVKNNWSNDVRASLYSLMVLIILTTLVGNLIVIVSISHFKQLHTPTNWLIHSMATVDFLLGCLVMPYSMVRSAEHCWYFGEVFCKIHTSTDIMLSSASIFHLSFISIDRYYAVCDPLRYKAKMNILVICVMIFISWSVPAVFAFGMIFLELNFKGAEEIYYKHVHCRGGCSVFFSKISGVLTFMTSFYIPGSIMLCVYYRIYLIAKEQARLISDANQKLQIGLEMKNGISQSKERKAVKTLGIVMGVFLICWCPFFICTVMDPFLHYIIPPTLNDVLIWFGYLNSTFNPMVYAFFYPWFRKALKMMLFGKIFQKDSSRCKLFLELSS
Outline: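 Recombinant HEK 293 cells expressing human TAAR1 were pelleted, resuspended, seeded at 80,000/well and incubated 20 h at 37 °C. After a PBS wash, the cells were preincubated 60 min at 37 °C in KRB with 1 mM IBMX. Test compound (300 pM–30 μM, duplicate), β-phenylethylamine (maximal response) or basal control was added for 40 min at 37 °C. Cells were lysed 120 min at RT with Ru-cAMP Alexa700 anti-cAMP antibody mix, and fluorescence was read against a per-plate cAMP standard curve (0.13 nM–10 μM).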

DAT [4] = biological target: T2, DAT; test: Radioligand binding, [3H]WIN35,428 displacement
5-HT2C receptor = biological target: T6, 5-HT2C receptor (Homo sapiens, UniProt P28335); test: biochemical; type: binding
T6 sequence (P28335 33-458): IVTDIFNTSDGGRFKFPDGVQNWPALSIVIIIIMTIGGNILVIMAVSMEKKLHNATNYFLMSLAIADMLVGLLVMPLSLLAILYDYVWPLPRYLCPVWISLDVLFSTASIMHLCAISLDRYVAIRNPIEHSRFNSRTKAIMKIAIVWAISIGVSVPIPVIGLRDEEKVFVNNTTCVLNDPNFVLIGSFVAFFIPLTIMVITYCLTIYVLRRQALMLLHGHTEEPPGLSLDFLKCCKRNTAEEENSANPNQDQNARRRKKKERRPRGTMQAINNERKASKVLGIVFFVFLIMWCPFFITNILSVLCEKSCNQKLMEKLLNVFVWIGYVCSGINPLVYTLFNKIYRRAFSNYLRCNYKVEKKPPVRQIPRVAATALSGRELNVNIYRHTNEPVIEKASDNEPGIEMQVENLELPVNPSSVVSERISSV

dopamine D2 receptors = dopamine D2 receptors (Homo sapiens, UniProt P14416); test: Radioligand binding, [3H]spiperone displacement
[5] = biological target: T7, α1 adrenergic receptor (α1A) (Homo sapiens, UniProt P35348); test: Radioligand binding, [3H]prazosin displacement
T7 sequence (P35348 1-466): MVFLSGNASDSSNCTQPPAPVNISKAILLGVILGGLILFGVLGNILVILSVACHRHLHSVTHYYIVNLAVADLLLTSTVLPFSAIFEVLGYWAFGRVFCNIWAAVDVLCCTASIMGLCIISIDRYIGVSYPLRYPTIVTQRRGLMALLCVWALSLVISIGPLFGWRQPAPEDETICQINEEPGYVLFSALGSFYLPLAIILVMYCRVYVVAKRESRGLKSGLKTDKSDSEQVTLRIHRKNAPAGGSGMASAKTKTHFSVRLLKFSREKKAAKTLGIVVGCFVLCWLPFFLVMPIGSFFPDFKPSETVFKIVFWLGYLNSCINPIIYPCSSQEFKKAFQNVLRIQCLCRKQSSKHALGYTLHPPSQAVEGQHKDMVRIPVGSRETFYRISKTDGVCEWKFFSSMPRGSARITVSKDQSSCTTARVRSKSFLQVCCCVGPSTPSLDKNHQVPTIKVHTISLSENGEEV

[6] = biological target: human 5-HT transporter (SERT) (Homo sapiens, UniProt P31645); test: [3H]5-HT uptake inhibition in HEK 293 cells overexpressing human SERT; type: cell-based
NET [7] = biological target: T1, NET; test: [3H]norepinephrine uptake inhibition in HEK 293 cells overexpressing human NET; type: cell-based
human 5-HT2B receptor = human 5-HT2B receptor (Homo sapiens, UniProt P41595); test: 5-HT2B receptor activation, FLIPR calcium assay in HEK 293 cells; type: cell-based
[8] = healthy human subjects, oral MDMA; ref Schmid et al., 2016; cited from earlier work
[9] = ref Lopez-Arnau et al., 2013, cited from earlier work
[10] = after subcutaneous injection of methylone; ref Stefkova et al., 2017; cited from earlier work
[11] = rat plasma, subcutaneous methylone; ref Elmore et al., 2017; cited from earlier work

T1 sequence (P23975 whole entry): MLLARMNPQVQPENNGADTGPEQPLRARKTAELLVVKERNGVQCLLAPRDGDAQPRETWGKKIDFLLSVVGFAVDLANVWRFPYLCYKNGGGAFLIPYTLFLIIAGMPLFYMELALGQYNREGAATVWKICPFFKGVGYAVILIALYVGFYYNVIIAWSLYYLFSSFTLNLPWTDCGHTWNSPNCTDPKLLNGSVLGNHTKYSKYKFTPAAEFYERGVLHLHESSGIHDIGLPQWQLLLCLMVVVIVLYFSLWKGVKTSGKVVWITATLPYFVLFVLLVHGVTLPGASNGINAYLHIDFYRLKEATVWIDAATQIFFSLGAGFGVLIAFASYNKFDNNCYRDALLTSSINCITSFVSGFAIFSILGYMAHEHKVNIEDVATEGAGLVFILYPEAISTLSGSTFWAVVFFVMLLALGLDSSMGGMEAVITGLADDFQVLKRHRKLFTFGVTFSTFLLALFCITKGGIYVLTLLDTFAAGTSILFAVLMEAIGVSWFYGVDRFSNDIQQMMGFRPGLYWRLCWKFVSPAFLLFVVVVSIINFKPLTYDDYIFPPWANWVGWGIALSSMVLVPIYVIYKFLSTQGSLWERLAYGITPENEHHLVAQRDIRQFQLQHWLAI
rat TAAR1, sequence (Q923Y9 whole entry): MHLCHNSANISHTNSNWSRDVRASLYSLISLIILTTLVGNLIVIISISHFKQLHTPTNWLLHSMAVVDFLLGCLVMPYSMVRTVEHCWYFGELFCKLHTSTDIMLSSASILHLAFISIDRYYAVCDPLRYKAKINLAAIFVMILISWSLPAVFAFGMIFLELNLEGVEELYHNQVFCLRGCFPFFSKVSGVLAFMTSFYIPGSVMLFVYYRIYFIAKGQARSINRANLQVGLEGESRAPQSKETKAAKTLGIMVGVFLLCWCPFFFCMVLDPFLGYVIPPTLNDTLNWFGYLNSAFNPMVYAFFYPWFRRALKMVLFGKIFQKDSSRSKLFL
SERT, sequence (P31645 whole entry): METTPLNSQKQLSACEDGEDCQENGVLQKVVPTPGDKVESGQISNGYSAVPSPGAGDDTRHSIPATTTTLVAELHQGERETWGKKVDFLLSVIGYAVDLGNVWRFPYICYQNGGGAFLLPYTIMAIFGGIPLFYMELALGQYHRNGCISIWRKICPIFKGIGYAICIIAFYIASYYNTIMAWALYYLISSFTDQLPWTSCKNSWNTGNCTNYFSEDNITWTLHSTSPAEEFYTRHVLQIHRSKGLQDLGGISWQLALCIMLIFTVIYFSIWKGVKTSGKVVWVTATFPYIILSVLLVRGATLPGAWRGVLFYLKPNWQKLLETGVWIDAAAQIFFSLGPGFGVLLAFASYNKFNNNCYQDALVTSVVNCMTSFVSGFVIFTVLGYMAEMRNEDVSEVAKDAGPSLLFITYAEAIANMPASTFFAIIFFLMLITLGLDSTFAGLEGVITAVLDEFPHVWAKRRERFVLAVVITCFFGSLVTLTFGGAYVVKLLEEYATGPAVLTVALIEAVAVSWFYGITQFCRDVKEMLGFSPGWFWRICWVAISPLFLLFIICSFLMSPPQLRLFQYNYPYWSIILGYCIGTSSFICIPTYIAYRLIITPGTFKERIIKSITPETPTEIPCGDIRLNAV
human 5-HT transporter (SERT), sequence (P31645 whole entry): as above
5-HT2A receptor, sequence (P28223 whole entry): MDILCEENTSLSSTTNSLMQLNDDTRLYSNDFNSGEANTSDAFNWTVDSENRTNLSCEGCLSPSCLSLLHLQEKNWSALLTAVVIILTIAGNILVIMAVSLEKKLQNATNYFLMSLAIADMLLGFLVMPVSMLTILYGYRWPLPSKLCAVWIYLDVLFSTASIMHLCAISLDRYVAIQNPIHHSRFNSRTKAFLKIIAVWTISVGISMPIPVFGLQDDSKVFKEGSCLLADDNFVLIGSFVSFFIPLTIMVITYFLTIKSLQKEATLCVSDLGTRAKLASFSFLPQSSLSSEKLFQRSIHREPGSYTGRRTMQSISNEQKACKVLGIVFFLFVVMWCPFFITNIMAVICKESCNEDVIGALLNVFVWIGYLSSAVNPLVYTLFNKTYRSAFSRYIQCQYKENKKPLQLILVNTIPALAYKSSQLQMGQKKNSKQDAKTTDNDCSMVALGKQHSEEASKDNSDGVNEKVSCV
dopamine D2 receptors, sequence (P14416 whole entry): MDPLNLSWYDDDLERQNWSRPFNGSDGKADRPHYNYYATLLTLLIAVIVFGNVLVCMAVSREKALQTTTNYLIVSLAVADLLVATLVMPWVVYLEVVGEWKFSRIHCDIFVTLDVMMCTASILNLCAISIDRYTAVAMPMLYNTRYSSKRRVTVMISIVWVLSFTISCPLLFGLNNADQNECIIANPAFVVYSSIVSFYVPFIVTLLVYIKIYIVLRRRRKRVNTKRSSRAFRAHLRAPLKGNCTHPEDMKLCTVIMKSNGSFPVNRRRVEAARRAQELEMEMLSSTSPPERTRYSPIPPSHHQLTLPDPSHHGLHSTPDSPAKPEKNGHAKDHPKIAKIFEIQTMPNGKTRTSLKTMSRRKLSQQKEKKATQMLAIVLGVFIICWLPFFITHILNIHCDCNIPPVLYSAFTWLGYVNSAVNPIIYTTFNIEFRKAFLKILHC
mouse TAAR1, sequence (Q923Y8 whole entry): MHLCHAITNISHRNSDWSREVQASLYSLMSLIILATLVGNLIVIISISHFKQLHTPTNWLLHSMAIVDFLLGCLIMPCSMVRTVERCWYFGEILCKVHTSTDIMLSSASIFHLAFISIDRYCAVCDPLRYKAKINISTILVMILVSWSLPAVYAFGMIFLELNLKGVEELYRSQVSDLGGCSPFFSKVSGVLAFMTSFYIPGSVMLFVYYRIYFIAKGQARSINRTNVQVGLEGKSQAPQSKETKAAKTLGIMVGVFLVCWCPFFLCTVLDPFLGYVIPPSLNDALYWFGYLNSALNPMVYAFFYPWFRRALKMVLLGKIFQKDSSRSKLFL
T2 sequence (Q01959 whole entry): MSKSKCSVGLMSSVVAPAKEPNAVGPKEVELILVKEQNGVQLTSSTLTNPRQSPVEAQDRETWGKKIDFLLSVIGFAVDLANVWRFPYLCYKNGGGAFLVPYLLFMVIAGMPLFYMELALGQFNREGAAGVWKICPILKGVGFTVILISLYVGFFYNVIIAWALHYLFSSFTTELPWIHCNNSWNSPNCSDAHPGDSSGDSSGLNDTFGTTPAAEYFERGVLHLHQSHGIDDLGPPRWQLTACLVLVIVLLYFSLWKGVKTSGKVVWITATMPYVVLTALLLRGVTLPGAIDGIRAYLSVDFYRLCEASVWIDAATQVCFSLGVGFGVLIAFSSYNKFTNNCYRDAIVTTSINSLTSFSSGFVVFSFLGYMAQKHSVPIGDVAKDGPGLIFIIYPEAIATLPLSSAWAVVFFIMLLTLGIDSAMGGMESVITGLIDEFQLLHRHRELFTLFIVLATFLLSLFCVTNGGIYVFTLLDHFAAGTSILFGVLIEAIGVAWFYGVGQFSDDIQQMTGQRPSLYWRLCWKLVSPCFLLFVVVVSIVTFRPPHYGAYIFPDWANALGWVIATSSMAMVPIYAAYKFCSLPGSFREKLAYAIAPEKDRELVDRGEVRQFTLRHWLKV
human 5-HT2B receptor, sequence (P41595 whole entry): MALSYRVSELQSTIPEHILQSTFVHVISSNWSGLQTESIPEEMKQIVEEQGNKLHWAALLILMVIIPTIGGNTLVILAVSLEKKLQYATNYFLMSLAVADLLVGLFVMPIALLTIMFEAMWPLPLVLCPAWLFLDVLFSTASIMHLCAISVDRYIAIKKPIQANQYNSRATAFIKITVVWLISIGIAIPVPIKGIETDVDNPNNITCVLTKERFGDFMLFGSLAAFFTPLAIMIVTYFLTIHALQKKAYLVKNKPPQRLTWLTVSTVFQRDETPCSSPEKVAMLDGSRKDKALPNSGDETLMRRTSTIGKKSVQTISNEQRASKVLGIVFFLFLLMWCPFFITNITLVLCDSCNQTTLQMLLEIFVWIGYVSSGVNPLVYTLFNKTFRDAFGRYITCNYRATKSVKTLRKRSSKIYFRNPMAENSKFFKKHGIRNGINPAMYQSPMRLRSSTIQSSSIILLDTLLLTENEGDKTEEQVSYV

| Structure (SMILES) | DAT/SERT ratio (DAT [2]) | Ki (SERT) [µM] | Ki (mouse TAAR1) [µM] | Ki (rat TAAR1) [µM] | Ki (NET [1]) [µM] | Ki (5-HT2A receptor) [µM] | IC50 (DAT [2]) [µM] | Ki [3] [µM] | Ki (5-HT1A receptor) [µM] | IC50 (NET [7]) [µM] | Ki (DAT [4]) [µM] | Ki (dopamine D2 receptors) [µM] | Ki [5] [µM] | IC50 [6] [µM] | further results |
| --- | --- | --- | --- | --- | --- | --- | --- | --- | --- | --- | --- | --- | --- | --- | --- |
| COc1cc(CC(C)N)ccc1O (stereo not shown) [HMA, 4-hydroxy-3-methyoxyamphetamine] | 270 (96–830) |  |  |  |  |  |  |  |  |  |  |  |  |  | Ki (SERT; read-out: SERT Ki, mean±SD, n=3): > 7.4 µM; Ki (mouse TAAR1; read-out: TAAR1mouse Ki, mean±SD, n=3): 0.05 ± 0.02 µM; Ki (rat TAAR1; read-out: TAAR1rat Ki, mean±SD, n=3): 0.15 ± 0.02 µM; Ki (NET [1]; read-out: NET Ki, mean±SD, n=3): > 8.8 µM; Ki (5-HT2A receptor; read-out: 5-HT2A Ki, mean±SD, n=3): > 12 µM; maximum dopamine transporter inhibition (DAT [2]; partial inhibition of dopamine uptake): 66%; Ki ([3]; read-out: α2A Ki, mean±SD, n=3): > 4.7 µM; Ki (5-HT1A receptor; read-out: 5-HT1A Ki, mean±SD, n=3): > 18 µM; EC50 (human TAAR1; read-out: human TAAR1 activation EC50): 10.4 µM and 10 µM; human TAAR1 activation efficacy (human TAAR1; β-phenylethylamine as maximal response): 51 ± 12%; Ki (DAT [4]; read-out: DAT Ki, mean±SD, n=3): > 8.5 µM; Ki (5-HT2C receptor; read-out: 5-HT2c Ki, mean±SD, n=3): > 5.1 µM; Ki (dopamine D2 receptors; read-out: D2 Ki, mean±SD, n=3): > 13 µM; Ki ([5]; read-out: α1A Ki, mean±SD, n=3): > 9.5 µM; IC50 ([6]; read-out: SERT IC50, 5-HT uptake inhibition, mean and 95% confidence interval): 35 µM |
| CC(N)Cc1ccc2c(c1)OCO2 (stereo not shown) [MDA, 3,4-methylenedioxyamphetamine, reference compound] |  | > 7.4 | 0.18 ± 0.03 | 0.22 ± 0.03 | > 8.8 | 3.2 ± 0.8 | 17 | 2.6 ± 0.1 | 9 ± 0.8 | 0.38 | > 8.5 | > 13 | 8.8 ± 0.6 | 4.3 | EC50 (human 5-HT2B receptor): 0.2 ± 0.01 µM; 5-HT2B receptor activation efficacy (human 5-HT2B receptor; relative to 5-HT activity defined as 100%): 51 ± 7%; Cmax as % of the Cmax of MDMA [8]: 4–8% |
| CNC(C)C(=O)c1ccc2c(c1)OCO2 (stereo not shown) [Methylone, 3,4-methylenedioxymethcathinone, reference compound] | 2.7 (1.9–3.8) | > 7.5 | > 4.7 | > 5 | > 8.7 | > 12 | 6.6 | > 5 | > 17 | 0.56 | 2.3 ± 0.1 | > 13 | > 9.5 | 18 | Tmax ([9]; 15 mg/kg oral dose): 30 min; Tmax ([9]; 30 mg/kg oral dose): 60 min; brain vs. serum concentration, times higher [10]: approximately five; time of maximum brain and serum concentrations [10]: 30 min; time at which Cmax was reached [11]: 15 min; Ki (5-HT2C receptor): > 14 µM |
